Test results published in ChEMBL document CHEMBL1154371, “Cytotoxic xanthone constituents of the stem bark of Garcinia mangostana (mangosteen)” (J Nat Prod, 2009).
Calls of active or inactive are those of the source. No cut-off for these calls is given here.

Assays:
[1] = biological target: T1, Nuclear factor NF-kappa-B p105 subunit (Homo sapiens, UniProt P19838); assay: Inhibition of p50 after 1 hr by ELISA
T1 sequence (P19838 whole entry): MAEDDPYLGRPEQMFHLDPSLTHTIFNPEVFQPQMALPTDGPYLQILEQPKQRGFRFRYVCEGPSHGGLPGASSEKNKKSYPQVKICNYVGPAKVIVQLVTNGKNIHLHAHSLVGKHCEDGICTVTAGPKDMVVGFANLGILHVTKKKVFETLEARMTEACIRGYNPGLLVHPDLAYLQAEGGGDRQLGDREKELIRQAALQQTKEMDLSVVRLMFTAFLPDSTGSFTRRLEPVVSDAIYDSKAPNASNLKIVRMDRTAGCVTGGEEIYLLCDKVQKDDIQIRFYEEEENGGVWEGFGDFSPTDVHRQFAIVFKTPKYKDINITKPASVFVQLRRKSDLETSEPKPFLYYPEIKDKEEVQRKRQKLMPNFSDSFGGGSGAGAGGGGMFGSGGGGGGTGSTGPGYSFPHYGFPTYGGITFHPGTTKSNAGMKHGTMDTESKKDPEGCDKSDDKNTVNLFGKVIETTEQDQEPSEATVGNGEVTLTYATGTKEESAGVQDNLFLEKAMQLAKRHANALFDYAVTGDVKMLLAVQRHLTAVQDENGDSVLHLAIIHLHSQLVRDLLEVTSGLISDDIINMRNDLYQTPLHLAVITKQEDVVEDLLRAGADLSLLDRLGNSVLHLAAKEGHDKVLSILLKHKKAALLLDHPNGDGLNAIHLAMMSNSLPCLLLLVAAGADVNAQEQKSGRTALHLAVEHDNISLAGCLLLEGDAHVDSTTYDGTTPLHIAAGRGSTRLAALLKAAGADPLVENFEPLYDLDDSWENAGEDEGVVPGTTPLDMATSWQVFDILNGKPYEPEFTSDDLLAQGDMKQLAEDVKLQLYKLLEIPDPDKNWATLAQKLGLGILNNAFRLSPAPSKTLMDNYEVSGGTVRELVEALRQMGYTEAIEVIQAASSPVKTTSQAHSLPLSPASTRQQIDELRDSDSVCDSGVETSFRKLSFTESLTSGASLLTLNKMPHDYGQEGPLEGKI

Transcription factor p65 = Transcription factor p65 (Homo sapiens, UniProt Q04206); assay: Inhibition of nuclear factor NF-kappa-B p65 subunit after 1 hr by ELISA
Sequence of Transcription factor p65 (Q04206 whole entry): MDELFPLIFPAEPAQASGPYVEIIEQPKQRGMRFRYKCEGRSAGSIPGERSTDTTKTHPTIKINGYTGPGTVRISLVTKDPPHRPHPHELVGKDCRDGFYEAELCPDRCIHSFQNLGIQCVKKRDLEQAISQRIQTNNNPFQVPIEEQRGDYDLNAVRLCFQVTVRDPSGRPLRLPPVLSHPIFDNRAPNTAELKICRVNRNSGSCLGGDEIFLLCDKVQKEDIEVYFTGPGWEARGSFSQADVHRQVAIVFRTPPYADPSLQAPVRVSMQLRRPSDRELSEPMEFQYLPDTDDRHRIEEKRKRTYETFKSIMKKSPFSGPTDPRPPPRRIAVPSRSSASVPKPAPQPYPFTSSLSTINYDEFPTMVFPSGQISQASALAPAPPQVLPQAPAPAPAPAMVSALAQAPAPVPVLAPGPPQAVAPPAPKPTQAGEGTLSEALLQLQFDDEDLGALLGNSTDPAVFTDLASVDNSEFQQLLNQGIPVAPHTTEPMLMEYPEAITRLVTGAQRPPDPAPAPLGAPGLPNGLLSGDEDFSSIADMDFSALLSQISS

HT-29 [2] = assay: Cytotoxicity against human HT-29 cells; type: functional; conditions: read-out: ED50 (the source's name)
Procedure, shortened: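 HT-29 human colon cancer cells. Camptothecin was the positive control. Cytotoxic potency is given as ED50.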

HT-29 [3] = assay: Growth inhibition of human HT-29 cells implanted at intraperitoneal compartment of NCr nu/nu mouse at 2.5 mg/kg to 20 mg/kg by hollow fiber assay; type: functional, organism-based
Procedure, shortened: (§1)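 Cells were loaded into hollow fibers and implanted at the intraperitoneal site of mice. Compound was given at 2.5, 5, 10 and 20 mg/kg. Paclitaxel at 20 mg/kg was the positive control.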

LNCaP = assay: Growth inhibition of human LNCAP cells implanted at intraperitoneal compartment of NCr nu/nu mouse at 2.5 mg/kg to 20 mg/kg by hollow fiber assay; type: functional, organism-based; procedure, shortened: as §1
MCF7 = assay: Growth inhibition of human MCF7 cells implanted at intraperitoneal compartment of NCr nu/nu mouse at 2.5 mg/kg to 20 mg/kg by hollow fiber assay; type: functional, organism-based

For `COc1cc2oc3cc(O)c(OC)c(CC=C(C)C)c3c(=O)c2c2c1CC(O)C(C)(C)O2` (stereo not given), the IC50 [1] was over 20 µM and the IC50 (Transcription factor p65) was over 20 µM.

`COc1c(O)cc2oc3cc(O)c4c(c3c(=O)c2c1CC=C(C)C)OC(C)(C)C(O)C4` (stereo not given) gave an IC50 [1] of over 20 µM and an IC50 (Transcription factor p65) of over 20 µM.

In the case of `COc1c(O)cc2oc3cc4c(c(O)c3c(=O)c2c1CC=C(C)C)C[C@H](C(C)(C)O)O4`, the EC50 (HT-29 [2]) is reported as over 10 µM.

`COc1cc2oc3cc(O)c(OC)c(CC=C(C)C)c3c(=O)c2c(O)c1CC=C(C)C` showed an IC50 [1] of 7.5 µM, an EC50 (HT-29 [2]) of 1.7 µM and an IC50 (Transcription factor p65) of 12.1 µM.

`COc1c(O)cc2oc3cc4c(c(O)c3c(=O)c2c1CC=C(C)C)CCC(C)(C)O4` showed an EC50 (HT-29 [2]) of 4.9 µM.

With `CC(C)=CCc1c(O)c(CC=C(C)C)c2oc3c(O)cccc3c(=O)c2c1O` [8-DEOXYGARTANIN] the IC50 [1] was over 20 µM, the EC50 (HT-29 [2]) was over 10 µM and the IC50 (Transcription factor p65) was 11.3 µM.

`CC[C@@]1(O)C(=O)OCc2c1cc1n(c2=O)Cc2cc3ccccc3nc2-1` [CAMPTOTHECIN] gave an EC50 (HT-29 [2]) of 0.06 µM.

With `COc1c(O)cc2oc3cc4c(c(O)c3c(=O)c2c1CC=C(C)C)[C@@H](c1c(O)c(CC=C(C)C)c(O)c2c(=O)c3c(CC=C(C)C)c(OC)c(O)cc3oc12)[C@H](C(C)(C)O)O4` [CRATOXYXANTHONE] the IC50 [1] was over 20 µM and the IC50 (Transcription factor p65) was over 20 µM.

`COc1c(O)cc2oc3cc(O)c(CC=C(C)C)c(O)c3c(=O)c2c1CCC(C)(C)O` [GARCINONE D] was tested, and the IC50 [1] was over 20 µM, the EC50 (HT-29 [2]) was 2.3 µM and the IC50 (Transcription factor p65) was 3.2 µM.

With `CC(C)=CCc1c(O)c(CC=C(C)C)c2oc3c(O)ccc(O)c3c(=O)c2c1O` [GARTANIN] the IC50 [1] was over 20 µM, the EC50 (HT-29 [2]) was over 10 µM and the IC50 (Transcription factor p65) was 19 µM.

With `COc1c(O)cc2oc3cc4c(c(O)c3c(=O)c2c1CC=C(C)C)C=CC(C)(C)O4` [MANGOSTANIN] the IC50 [1] was over 20 µM, the EC50 (HT-29 [2]) was 9.1 µM and the IC50 (Transcription factor p65) was over 20 µM.

With `COc1c(O)cc2oc3cc(O)c(CC=C(C)C)c(O)c3c(=O)c2c1CC=C(C)C` [MANGOSTIN] the IC50 [1] was over 20 µM, the EC50 (HT-29 [2]) was 1.7 µM and the IC50 (Transcription factor p65) was 15.9 µM. The “growth inhibition (GI)” value (HT-29 [3]) was “inactive”, the “growth inhibition (GI)” value (LNCaP) was “inactive” and the “growth inhibition (GI)” value (MCF7) was “inactive”.
